Experimental data taken from ChEMBL document CHEMBL4350961, “Discovery of Pyrrolo[3,2- d]pyrimidin-4-one Derivatives as a New Class of Potent and Cell-Active Inhibitors of P300/CBP-Associated Factor Bromodomain” (J Med Chem, 2019).
Activity calls are given as the source filed them. The rule behind the calls is not given here.

Experiments:
[1] = target: T1, Histone acetyltransferase KAT2B (Homo sapiens, UniProt Q92831); assay: Binding affinity to human N-terminal His-tagged PCAF assessed as change in melting temperature at 10 uM by SYPRO orange dye-based fluorescence assay
How it was run: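 Thermal shift with His-tagged human bromodomain at 2 μM final in 10 mM HEPES pH 7.5, 500 mM NaCl. Compound at 10 μM final with 0.1% DMSO; SYPRO Orange at 1:1000. Equilibrated 3 min at 25 °C, then heated from 25 to 95 °C at 1 °C/min. Melting temperature shift taken from fluorescence; at least duplicate.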
Target sequence in this assay (Q92831 whole entry, looked up): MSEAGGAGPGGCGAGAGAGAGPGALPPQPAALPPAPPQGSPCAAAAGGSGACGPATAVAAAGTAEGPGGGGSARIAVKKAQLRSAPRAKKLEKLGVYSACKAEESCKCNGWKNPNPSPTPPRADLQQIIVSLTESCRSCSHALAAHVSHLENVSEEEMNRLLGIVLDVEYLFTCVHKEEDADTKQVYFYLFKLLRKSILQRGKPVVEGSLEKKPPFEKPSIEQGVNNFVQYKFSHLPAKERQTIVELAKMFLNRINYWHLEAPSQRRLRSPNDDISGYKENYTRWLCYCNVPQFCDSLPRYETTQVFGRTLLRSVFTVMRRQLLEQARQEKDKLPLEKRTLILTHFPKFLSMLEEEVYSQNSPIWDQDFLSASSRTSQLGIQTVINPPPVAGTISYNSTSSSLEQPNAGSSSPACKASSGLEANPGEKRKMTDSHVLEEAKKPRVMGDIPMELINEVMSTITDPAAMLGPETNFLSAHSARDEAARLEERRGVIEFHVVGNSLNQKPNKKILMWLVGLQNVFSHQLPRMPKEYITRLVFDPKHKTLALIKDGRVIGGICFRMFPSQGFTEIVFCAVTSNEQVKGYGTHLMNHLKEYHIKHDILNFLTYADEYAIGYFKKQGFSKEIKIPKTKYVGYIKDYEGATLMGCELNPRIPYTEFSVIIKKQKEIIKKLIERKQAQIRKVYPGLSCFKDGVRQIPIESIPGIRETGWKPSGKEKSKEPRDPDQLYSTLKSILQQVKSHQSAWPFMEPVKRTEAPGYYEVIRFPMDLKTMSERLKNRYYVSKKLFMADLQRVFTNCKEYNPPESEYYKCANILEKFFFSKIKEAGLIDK

[2] = target: T1, Histone acetyltransferase KAT2B; assay: Inhibition of Halo-tagged histone H3.3 binding to N-terminal Nano luciferase-fused full-length PCAF (unknown origin) expressed in HEK293T cells co-expressing C-terminal Halo-tagged histone H3.3 measured after 18 hrs by 618 fluorescent ligand-based BRET assay; assay type: cell-based
How it was run: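 HEK293T cells co-transfected with histone H3.3-HaloTag and PCAF-NanoLuc. After 20 h, cells replated at 2×10^5/ml in phenol red-free DMEM with 4% FBS, with or without 100 nM NanoBRET 618 ligand. Compound dilutions or DMSO added, then 18 h at 37 °C, 5% CO2. Nano-Glo substrate added; 610/460 nm ratio minus no-ligand blank, in mBU; n = 2 biological replicates.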

[3] = test system: MEF; assay: Effect on LL6 gene expression in MEF cells at 2.5 uM measured after 48 hrs by RNA-sequencing analysis relative to control; assay type: functional, Mus musculus
How it was run: (§1)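 Mouse embryonic fibroblasts treated 48 h; negative-control enantiomer at 2.5 µM, DMSO as blank. Total RNA extracted with TRIzol, checked by NanoDrop, then RNA-seq with n = 3 per set. Genes called changed at >1.5-fold with p < 0.05 against blank.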

[4] = test system: MEF; assay: Effect on Unc5a gene expression in MEF cells at 2.5 uM measured after 48 hrs by RNA-sequencing analysis relative to control; assay type: functional, Mus musculus; how it was run: as §1
[5] = test system: MEF; assay: Effect on Slitrk6 gene expression in MEF cells at 2.5 uM measured after 48 hrs by RNA-sequencing analysis relative to control; assay type: functional, Mus musculus; how it was run: as §1
[6] = test system: MEF; assay: Effect on Dlx4 gene expression in MEF cells at 2.5 uM measured after 48 hrs by RNA-sequencing analysis relative to control; assay type: functional, Mus musculus; how it was run: as §1
[7] = test system: MEF; assay: Effect on Nr4a3 gene expression in MEF cells at 2.5 uM measured after 48 hrs by RNA-sequencing analysis relative to control; assay type: functional, Mus musculus; how it was run: as §1
[8] = test system: MEF; assay: Effect on Lonrf3 gene expression in MEF cells at 2.5 uM measured after 48 hrs by RNA-sequencing analysis relative to control; assay type: functional, Mus musculus; how it was run: as §1
[9] = test system: MEF; assay: Effect on Gabra4 gene expression in MEF cells at 2.5 uM measured after 48 hrs by RNA-sequencing analysis relative to control; assay type: functional, Mus musculus; how it was run: as §1
[10] = test system: MEF; assay: Effect on Clec5a gene expression in MEF cells at 2.5 uM measured after 48 hrs by RNA-sequencing analysis relative to control; assay type: functional, Mus musculus; how it was run: as §1
[11] = test system: MEF; assay: Effect on Slco1a5 gene expression in MEF cells at 2.5 uM measured after 48 hrs by RNA-sequencing analysis relative to control; assay type: functional, Mus musculus; how it was run: as §1
[12] = test system: MEF; assay: Effect on Slc26a7 gene expression in MEF cells at 2.5 uM measured after 48 hrs by RNA-sequencing analysis relative to control; assay type: functional, Mus musculus; how it was run: as §1
[13] = test system: MEF; assay: Effect on H60b gene expression in MEF cells at 2.5 uM measured after 48 hrs by RNA-sequencing analysis relative to control; assay type: functional, Mus musculus; how it was run: as §1
[14] = test system: MEF; assay: Effect on Gm36718 gene expression in MEF cells at 2.5 uM measured after 48 hrs by RNA-sequencing analysis relative to control; assay type: functional, Mus musculus; how it was run: as §1
[15] = test system: MEF; assay: Effect on Srcin1 gene expression in MEF cells at 2.5 uM measured after 48 hrs by RNA-sequencing analysis relative to control; assay type: functional, Mus musculus; how it was run: as §1
[16] = test system: MEF; assay: Effect on Zfyve28 gene expression in MEF cells at 2.5 uM measured after 48 hrs by RNA-sequencing analysis relative to control; assay type: functional, Mus musculus
How it was run: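 MEF cells treated for 48 h with test compound, with (S,S) enantiomer at 2.5 µM as negative control and DMSO as blank; total RNA (TRIzol, n = 3 per set) analysed by RNA-seq; genes counted as changed at >1.5-fold, p < 0.05, relative to blank control.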

[17] = test system: MEF; assay: Effect on Icos gene expression in MEF cells at 2.5 uM measured after 48 hrs by RNA-sequencing analysis relative to control; assay type: functional, Mus musculus; how it was run: as §1
[18] = test system: MEF; assay: Effect on Prrg3 gene expression in MEF cells at 2.5 uM measured after 48 hrs by RNA-sequencing analysis relative to control; assay type: functional, Mus musculus; how it was run: as §1
[19] = test system: MEF; assay: Effect on S100a8 gene expression in MEF cells at 2.5 uM measured after 48 hrs by RNA-sequencing analysis relative to control; assay type: functional, Mus musculus; how it was run: as §1
[20] = test system: MEF; assay: Effect on Erbb3 gene expression in MEF cells at 2.5 uM measured after 48 hrs by RNA-sequencing analysis relative to control; assay type: functional, Mus musculus; how it was run: as §1
[21] = test system: MEF; assay: Effect on Hkdc1 gene expression in MEF cells at 2.5 uM measured after 48 hrs by RNA-sequencing analysis relative to control; assay type: functional, Mus musculus; how it was run: as §1
[22] = test system: MEF; assay: Effect on Celsr1 gene expression in MEF cells at 2.5 uM measured after 48 hrs by RNA-sequencing analysis relative to control; assay type: functional, Mus musculus; how it was run: as §1
[23] = test system: MEF; assay: Effect on Cttnbp2 gene expression in MEF cells at 2.5 uM measured after 48 hrs by RNA-sequencing analysis relative to control; assay type: functional, Mus musculus; how it was run: as §1
[24] = test system: MEF; assay: Effect on Pkdrej gene expression in MEF cells at 2.5 uM measured after 48 hrs by RNA-sequencing analysis relative to control; assay type: functional, Mus musculus; how it was run: as §1
[25] = test system: MEF; assay: Effect on Mpz gene expression in MEF cells at 2.5 uM measured after 48 hrs by RNA-sequencing analysis relative to control; assay type: functional, Mus musculus; how it was run: as §1
[26] = test system: MEF; assay: Effect on Snhg11 gene expression in MEF cells at 2.5 uM measured after 48 hrs by RNA-sequencing analysis relative to control; assay type: functional, Mus musculus; how it was run: as §1
[27] = test system: MEF; assay: Effect on Klk9 gene expression in MEF cells at 2.5 uM measured after 48 hrs by RNA-sequencing analysis relative to control; assay type: functional, Mus musculus; how it was run: as §1
[28] = test system: MEF; assay: Effect on Ooep gene expression in MEF cells at 2.5 uM measured after 48 hrs by RNA-sequencing analysis relative to control; assay type: functional, Mus musculus; how it was run: as §1
[29] = test system: MEF; assay: Effect on P2rx6 gene expression in MEF cells at 2.5 uM measured after 48 hrs by RNA-sequencing analysis relative to control; assay type: functional, Mus musculus; how it was run: as §1
[30] = test system: MEF; assay: Effect on Gucy1a3 gene expression in MEF cells at 2.5 uM measured after 48 hrs by RNA-sequencing analysis relative to control; assay type: functional, Mus musculus; how it was run: as §1
[31] = test system: MEF; assay: Effect on Myh3 gene expression in MEF cells at 2.5 uM measured after 48 hrs by RNA-sequencing analysis relative to control; assay type: functional, Mus musculus; how it was run: as §1
[32] = test system: MEF; assay: Effect on Nuggc gene expression in MEF cells at 2.5 uM measured after 48 hrs by RNA-sequencing analysis relative to control; assay type: functional, Mus musculus; how it was run: as §1
[33] = test system: MEF; assay: Effect on Guca1a gene expression in MEF cells at 2.5 uM measured after 48 hrs by RNA-sequencing analysis relative to control; assay type: functional, Mus musculus; how it was run: as §1
[34] = test system: MEF; assay: Effect on Plekhg4 gene expression in MEF cells at 2.5 uM measured after 48 hrs by RNA-sequencing analysis relative to control; assay type: functional, Mus musculus; how it was run: as §1

CN1C[C@H](Nc2nc3cc[nH]c3c(=O)n2C)C[C@H](c2ccc3c(c2)OCCO3)C1
ΔTm [1]: 9.5 °C | IC50 [2]: 118 nM | inhibition [2]: Dose-dependent effect | fold change (FC) [3]: >1.5 | fold change (FC) [4]: >1.5 | fold change (FC) [5]: >1.5 | fold change (FC) [6]: >1.5 | fold change (FC) [7]: >1.5 | fold change (FC) [8]: >1.5 | fold change (FC) [9]: >1.5 | fold change (FC) [10]: >1.5 | fold change (FC) [11]: >1.5 | fold change (FC) [12]: >1.5 | fold change (FC) [13]: >1.5 | fold change (FC) [14]: >1.5 | fold change (FC) [15]: >1.5 | fold change (FC) [16]: >1.5 | fold change (FC) [17]: >1.5 | fold change (FC) [18]: >1.5 | fold change (FC) [19]: >1.5 | fold change (FC) [20]: >1.5 | fold change (FC) [21]: >1.5 | fold change (FC) [22]: >1.5 | fold change (FC) [23]: >1.5 | fold change (FC) [24]: >1.5 | fold change (FC) [25]: >1.5 | fold change (FC) [26]: >1.5 | fold change (FC) [27]: >1.5 | fold change (FC) [28]: >1.5 | fold change (FC) [29]: >1.5 | fold change (FC) [30]: >1.5 | fold change (FC) [31]: >1.5 | fold change (FC) [32]: >1.5 | fold change (FC) [33]: >1.5 | fold change (FC) [34]: >1.5

CN1C[C@@H](Nc2nc3cc[nH]c3c(=O)n2C)C[C@@H](c2ccc3c(c2)OCCO3)C1
ΔTm [1]: 0.7 °C | inhibition [2]: inactive | fold change (FC) [3]: >1.5 | fold change (FC) [4]: >1.5 | fold change (FC) [5]: >1.5 | fold change (FC) [6]: >1.5 | fold change (FC) [7]: >1.5 | fold change (FC) [8]: >1.5 | fold change (FC) [9]: >1.5 | fold change (FC) [10]: >1.5 | fold change (FC) [11]: >1.5 | fold change (FC) [12]: >1.5 | fold change (FC) [13]: >1.5 | fold change (FC) [14]: >1.5 | fold change (FC) [15]: >1.5 | fold change (FC) [16]: >1.5 | fold change (FC) [17]: >1.5 | fold change (FC) [18]: >1.5 | fold change (FC) [19]: >1.5 | fold change (FC) [20]: >1.5 | fold change (FC) [21]: >1.5 | fold change (FC) [22]: >1.5 | fold change (FC) [23]: >1.5 | fold change (FC) [24]: >1.5 | fold change (FC) [25]: >1.5 | fold change (FC) [26]: >1.5 | fold change (FC) [27]: >1.5 | fold change (FC) [28]: >1.5 | fold change (FC) [29]: >1.5 | fold change (FC) [30]: >1.5 | fold change (FC) [31]: >1.5 | fold change (FC) [32]: >1.5 | fold change (FC) [33]: >1.5 | fold change (FC) [34]: >1.5
